Data: ChEMBL document CHEMBL4613280, “Development of Pyrazolo[3,4-d]pyrimidine Kinase Inhibitors as Potential Clinical Candidates for Glioblastoma Multiforme” (ACS Med Chem Lett, 2020)

Experiments:
[1] = Synergistic cytotoxicity against human GIN28 cells assessed as combination index measured after 48 hrs in presence of N-(3-bromophenyl)-1-(2-chloro-2-phenylethyl)-6-(2-morpholinoethylsulfanyl)pyrazolo[3,4-d]pyrimidin-4-amine by Chou-Talalay assay; type: functional
Summary of the method: (§1)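 Two kinase inhibitors were combined at a 1:1 molar ratio, diluted in DMEM with 10% FBS, and incubated with the GBM cells for 48 h. Viability was read by PrestoBlue. Combination index values were calculated from three independent IC50 experiments (n = 3) and are reported as mean ± SD.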

[2] = Cytotoxicity against human GIN8 cells derived from invasive region of GBM patient assessed as reduction in cell viability measured after 48 hrs by Prestoblue assay; type: functional, cell-based
Summary of the method: (§2)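 Compounds diluted in DMEM containing 10% FBS and applied for 48 h. Viability read by PrestoBlue. IC50 calculated from three independent experiments, mean ± SE. Two-way ANOVA with Dunnett's multiple comparisons test.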

[3] = Cytotoxicity against human GIN28 cells derived from invasive region of GBM patient assessed as reduction in cell viability measured after 48 hrs by Prestoblue assay; type: functional, cell-based; summary of the method: as §2
[4] = Synergistic cytotoxicity against human GCE28 cells assessed as combination index measured after 48 hrs in presence of N-(3-bromophenyl)-1-(2-chloro-2-phenylethyl)-6-(2-morpholinoethylsulfanyl)pyrazolo[3,4-d]pyrimidin-4-amine by Chou-Talalay assay; type: functional
Summary of the method: (§3)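 Each drug pair dosed at a 1:1 molar ratio on the GBM lines and incubated 48 h. CI computed from three independent IC50 experiments (n = 3), reported as mean ± SD.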

[5] = Synergistic cytotoxicity against human GCE28 cells assessed as combination index measured after 48 hrs in presence of 2-[[4-(2-phenylethylamino)-1-[styryl]pyrazolo[3,4-d]pyrimidin-6-yl]amino]ethanol by Chou-Talalay assay; type: functional; summary of the method: as §3
[6] = Cytotoxicity against human GCE28 cells derived from central tumor core of GBM patient assessed as reduction in cell viability measured after 48 hrs by Prestoblue assay; type: functional, cell-based; summary of the method: as §2
[7] = Synergistic cytotoxicity against human GIN8 cells assessed as combination index measured after 48 hrs in presence of N-(3-bromophenyl)-1-(2-chloro-2-phenylethyl)-6-(2-morpholinoethylsulfanyl)pyrazolo[3,4-d]pyrimidin-4-amine by Chou-Talalay assay; type: functional; summary of the method: as §1
[8] = Antagonistic cytotoxicity against human GIN8 cells assessed as combination index measured after 48 hrs in presence of 2-[[4-(2-phenylethylamino)-1-[styryl]pyrazolo[3,4-d]pyrimidin-6-yl]amino]ethanol by Chou-Talalay assay; type: functional; summary of the method: as §3
[9] = Synergistic cytotoxicity against human GIN28 cells assessed as combination index measured after 48 hrs in presence of 2-[[4-(2-phenylethylamino)-1-[styryl]pyrazolo[3,4-d]pyrimidin-6-yl]amino]ethanol by Chou-Talalay assay; type: functional; summary of the method: as §3

Compound `Nc1ncnc2c1c(-c1ccc(Cl)cc1)nn2CC(Cl)c1ccccc1` (centres undefined) has a CI [1] of 0.76, an IC50 [2] of 54.7 µM and an IC50 [3] of 49.8 µM. For the same compound, the CI [4] was 0.88, the CI [5] was 0.46 and the IC50 [6] was 47.6 µM. It also gave a CI [7] of 0.53, a CI [8] of 1.13 and a CI [9] of 0.57.
